Screens deposited in PubChem BioAssay by several laboratories.
The list is not random: actives were taken first. Their share in the collection is about 27%.
CYP2C19 act: human CYP2C19 activators, primary screen, biochemical, luminescence; recombinant CYP2C19, luciferin-H EGE luminescence; stronger effect = higher value; 0 = fully inhibited enzyme, 1 = untreated enzyme; activation factor at 5 µM; 96,000 tested, under 10 active; AID 1025, 2008;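 active = activation factor of at least 2 at 5 µM in the primary screen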;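 note: 0 = wells with 2.5 mM tranylcypromine and 1 = vehicle-only wells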
Target sequence (P33261 whole entry, looked up): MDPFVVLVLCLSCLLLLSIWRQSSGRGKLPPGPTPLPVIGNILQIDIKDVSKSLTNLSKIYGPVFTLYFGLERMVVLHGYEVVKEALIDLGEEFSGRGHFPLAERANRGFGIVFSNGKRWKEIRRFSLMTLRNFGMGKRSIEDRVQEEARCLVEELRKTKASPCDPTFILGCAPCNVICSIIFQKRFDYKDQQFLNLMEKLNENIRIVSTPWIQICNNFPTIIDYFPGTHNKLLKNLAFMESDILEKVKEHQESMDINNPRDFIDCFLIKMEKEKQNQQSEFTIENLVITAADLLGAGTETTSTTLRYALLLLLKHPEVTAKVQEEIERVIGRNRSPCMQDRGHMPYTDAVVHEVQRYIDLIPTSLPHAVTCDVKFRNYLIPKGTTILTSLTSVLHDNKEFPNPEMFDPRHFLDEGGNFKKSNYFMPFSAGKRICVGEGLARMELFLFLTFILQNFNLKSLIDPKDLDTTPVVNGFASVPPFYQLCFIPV
Rev-RRE block: HIV-1 Rev-RRE binding inhibitors, primary screen, biochemical, FRET, protein-RNA interaction; AID 704, 2007; 0.79% of 97,000 active; Rev peptide-RRE RNA binding; inhibition, % at 8 µM;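 active = inhibition above the screen-wide mean plus 3 SD, cut at about 35% in these data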;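 note: 0% = median DMSO wells and 100% = median Neomycin B control wells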
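Test system: labelled RRE RNA duplex and labelled Rev peptide. Times: 5 min compound–RNA preincubation, then 15 min with peptide, 25 °C. Doses: single-dose 8 µM. Measured by: FRET, excitation 480 nm, emission 540 nm donor and 671 nm acceptor. Measure: % inhibition of FRET ratio versus controls.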
CYP2C9 inh: blockers of cytochrome P450 2C9 activity – biochemical, luminescence, ADME assay, primary screen; CYP2C9 Supersomes, luciferin-H conversion; inhibition, % at 5 µM; P11712; 20% of 96,000 active;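 active = blocking of liver enzyme CYP2C9 beyond about 50% at 5 µM, limit read from the data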
Cav3 T inh: Cav3.2 calcium influx blockers – cell-based, Fluo-4 calcium fluorescence, FDSS, MLSMR library, primary screen. Voltage-dependent T-type calcium channel subunit alpha-1H (Homo sapiens), O95180. Cav3.2-expressing cells; stronger effect = lower value. B-score at 10 µM. 4% of 100,000 active;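 active = single-dose well whose peak fluorescence ratio is a statistical outlier from its plate by either plate-standardised score or position-corrected B-score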
CYP2C19 inhib: blockers of cytochrome P450 2C19 activity – biochemical, luminescence, ADME assay, primary screen | inhibition, % at 5 µM | P33261 | 21% of 96,000 active | AID 778, 2007 | CYP2C19 Supersomes, luciferin-H EGE luminescence, 30 min;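 active = CYP2C19 inhibition above a set limit at 5 µM in the primary screen, cut at about 50% in these data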;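 note: plate controls were negative control wells for no effect and 2.5 mM tranylcypromine positive control for full effect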
CYP2C9 activ: human CYP2C9 activators, primary screen, biochemical, luminescence | Cytochrome P450 2C9 (Homo sapiens), P11712 | 1.4% of 96,000 active | recombinant CYP2C9, luciferin-H conversion; stronger effect = higher value; factor 1 = untreated enzyme, 0 = blocked | activation factor at 5 µM;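 active = activation factor of 2 or more for CYP2C9 at a 5 µM dose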;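 note: 0 = sulfaphenazole-blocked wells and 1 = vehicle-only wells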
Starred values were filed as active, the others as inactive; . = no result given.

SMILES	CYP2C19 act	Rev-RRE block	CYP2C9 inh	Cav3 T inh	CYP2C19 inhib	CYP2C9 activ
Cc1noc(NS(=O)(=O)c2ccc(NC(=O)COc3ccc(Cl)cc3Cl)cc2)c1C	1.1	-3	71*	.	-10	0.3
COc1ccccc1CC(=O)N1CCCc2ccccc21	0.3	-6	-157	-0.6	67*	2.6*
O=S(=O)(Nc1ccn(-c2ccccc2)n1)c1ccc(Br)cc1	0.3	8	99*	-2.2	72*	0
CCCCC1=CC2=CC(=O)C(C)(O)C(=O)C2=CO1 (stereo not given)	.	.	.	0.2	.	.
CC(=O)N1CCc2cc(C(=O)CN3CCN(c4cccc(Cl)c4)CC3)ccc21	0.7	1	84*	0.33	32	0.2
CN(CC(=O)Nn1cnnc1)S(=O)(=O)c1ccc(Br)cc1	0.2	4	35	0.51	83*	0.7
Cc1cccc(N2C(=O)CC(Sc3nc(C)cc(C)n3)C2=O)c1 (stereo not given)	0.6	-1	15	0.34	40	0.8
CCCN1C(=O)N(C)C(N(O)C(=O)NC)C1(C)C (stereo not given)	0.9	4	4	-0.52	8	1
CCOC(=O)c1cccc(NC(=O)CNS(=O)(=O)c2cccs2)c1	.	-1	.	0.047	.	.
CCOCCCNC(=O)c1cc2sc(Cl)cc2n1CC	0.5	.	22	-1.9	52*	0.8
Cc1ccc2cc(CN(CC3CCCO3)S(=O)(=O)c3c(C)ccc4nsnc34)c(=O)[nH]c2c1 (stereo not given)	1.1	-1	52*	1	-11	0.5
O=C(CN(c1ccccc1F)S(=O)(=O)c1ccccc1)NC1CCCCCC1	1.1	11	52*	-1.9	-11	0.5
Cc1ccc(CNC(=O)CN2C(=O)C3(OCCCO3)c3ccccc32)cc1	0.4	3	-11	0.17	62*	1.1
CC(C)c1cc(C(C)C)c(S(=O)(=O)N2c3ccccc3[C@@]3(Br)C[C@H]4C(=O)N[C@@H](Cc5ccccc5)C(=O)N4[C@@H]23)c(C(C)C)c1	.	.	.	-1.5	.	.
O=C(NCc1ccco1)c1ccccc1Nc1ccc(F)cc1	0.1	10	67*	-6*	89*	0.3
O=C(/C=C/c1ccco1)NCC1CCCO1 (stereo not given)	1	5	5	.	3	1
COc1cc(O)c(C(CC(=O)N2CCCCC2)c2ccc3c(c2)OCO3)c(OC)c1 (stereo not given)	.	.	.	-0.0021	.	.
COC(=O)Cn1ncc2c3ccccc3n(Cc3ccccc3)c2c1=O	0.7	14	30	-0.35	34	0.7
N#Cc1cnn(-c2nc3sc4c(c3c(=O)[nH]2)CCCC4)c1N	1	9	10	.	3	0.9
CCCC1=Nc2cc(C(=O)NCCCOCC)ccc2Sc2ccccc21	0.7	9	44	-6*	30	0.6
Cc1cccc(C)c1NC(=O)CSCc1cccc(CSCC(=O)Nc2c(C)cccc2C)n1	0.9	2	17	0.26	7	0.8
O=C(NC1CCCCC1)N1CCN(C(c2ccccc2)c2ccccc2)CC1	1	7	47	-1.3	0	0.5
CCOC(=O)c1[nH]c(C)c(C(=O)OCC(=O)N2CCCCC2C)c1C (stereo not given)	0.8	-2	72*	0.27	23	0.3
N#CC(c1cccc(C(F)(F)F)c1)(c1ncc(C(F)(F)F)cc1Cl)N1CCOCC1 (stereo not given)	0.5	6	42	-4.3*	52*	0.6
O=C(CC1CCCCC1)NC1CCCC1	1.1	5	40	1.1	-9	0.6
Cc1nc2c(C#N)c[nH]n2c(=O)c1Cc1ccccc1	0.9	15	63*	1.3	13	0.4
CC(C)CC(=O)NC(=S)Nc1ccccc1C(=O)Nc1ccccc1	0.7	-1	27	1.3	33	0.7
C#CCOCCOCCOCCNc1nc(N2CCN(C(=O)[C@H]([C@@H](C)CC)n3cc([C@@H](N)CC(C)C)nn3)CC2)nc(N2CCN(C(=O)[C@H](Cc3cc4ccccc4[nH]3)n3cc([C@@H](N)CC(C)C)nn3)CC2)n1	.	.	.	-1	.	.
CC(=O)C1=C(C)NC(SCC(=O)c2ccccc2)=C(C#N)C1CC(C)C (stereo not given)	0.6	11	59*	-1.1	42	0.4
NC(=O)c1cccc(S(=O)(=O)N2CC(c3ccccc3)CC2=O)c1 (stereo not given)	0.4	5	-116	0.6	56*	2.2*
